Experimental data taken from ChEMBL document CHEMBL4425108, “A Selective and Slowly Reversible Inhibitor of l-Type Amino Acid Transporter 1 (LAT1) Potentiates Antiproliferative Drug Efficacy in Cancer Cells” (J Med Chem, 2016).
Active and inactive are the calls of the source. No cut-off for these calls is given here.

Legend:
[1] = target: T1, Large neutral amino acids transporter small subunit 1 (Homo sapiens, UniProt Q01650); assay: Competitive inhibition of [14C]-L-leucine uptake at LAT1 in human MCF7 cells at 25 uM preincubated for 10 mins followed by addition of substrate measured during 5 mins by liquid scintillation counting; format: cell-based
T1 sequence (Q01650 whole entry): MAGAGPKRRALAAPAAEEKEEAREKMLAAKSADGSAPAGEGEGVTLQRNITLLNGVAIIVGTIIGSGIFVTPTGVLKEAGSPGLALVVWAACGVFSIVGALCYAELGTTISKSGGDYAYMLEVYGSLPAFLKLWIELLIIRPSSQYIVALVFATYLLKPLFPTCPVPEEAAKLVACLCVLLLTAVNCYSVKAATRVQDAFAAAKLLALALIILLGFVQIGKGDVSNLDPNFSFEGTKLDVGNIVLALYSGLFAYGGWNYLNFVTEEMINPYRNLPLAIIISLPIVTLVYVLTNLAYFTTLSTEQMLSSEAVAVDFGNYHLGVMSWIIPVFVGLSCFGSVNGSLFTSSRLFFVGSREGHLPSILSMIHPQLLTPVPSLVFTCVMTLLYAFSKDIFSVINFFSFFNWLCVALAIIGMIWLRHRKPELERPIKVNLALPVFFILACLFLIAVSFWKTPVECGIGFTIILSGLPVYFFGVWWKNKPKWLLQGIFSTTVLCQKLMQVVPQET
In short: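 MCF-7 cells seeded 1 × 10^5/well, used one day later. Washed and pre-incubated 10 min at 37 °C in choline-chloride HBSS (Na+-free, 25 mM HEPES, pH 7.4), then 5 min at 37 °C with 0.157 µM [14C]-L-leucine plus 1-1000 µM inhibitor (DMSO blank). Ice-cold washes, NaOH lysis, scintillation counting. IC50 by nonlinear regression over 8 concentrations. Mean ± SD, n=3.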

[2] = target: T1, Large neutral amino acids transporter small subunit 1; assay: Drug uptake in human MCF7 cells assessed as LAT1 mediated drug transport per mg of protein at 100 uM measured 30 mins after cold wash by HPLC analysis; format: ADME, cell-based; conditions: mcf7, 0.5 h
In short: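 MCF-7 monolayers were incubated with 100 µM compound in HBSS at 37 °C for 5 or 30 min. Cells got three washes with ice-cold or warm (37 °C) HBSS; in the warm 30 min arm they were washed after 5 min and again after 30 min. Lysates (0.1 M NaOH) were quantified by HPLC-UV against a spiked lysate standard curve and normalised to protein (Bio-Rad assay).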

[3] = target: T1, Large neutral amino acids transporter small subunit 1; assay: Inhibition of LAT1 in human MCF7 cells assessed as potentiation of cisplatin-induced antiproliferative activity by measuring reduction in cell viability at 100 uM measured after 24 hrs by resazurin dye-based fluorimetric analysis
In short: (§1)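 MCF-7 cells seeded 2 × 10^4/well on collagen-coated plates, treated one day later in growth medium with inhibitor (25 or 100 µM) plus bestatin or cisplatin (100 µM) for up to 3 days. Viability read daily by resazurin fluorescence (ex 560/em 590 nm). Viability is treated relative to untreated control. Mean ± SD, n=3.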

MCF7 [4] = assay: Antiproliferative activity against human MCF7 cells assessed as reduction in cell viability at 100 measured after 48 hrs by resazurin dye-based fluorimetric analysis; format: functional
In short: (§2)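 MCF-7 cells were seeded at 2 × 10^4 cells/well on collagen-coated plates and treated one day later. Agents were given alone or combined (25 or 100 µM with 100 µM partner drug) in growth medium for 3 days. Viability was read daily by resazurin fluorescence (ex 560/em 590 nm) and expressed relative to untreated controls.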

[5] = target: T1, Large neutral amino acids transporter small subunit 1; assay: Inhibition of LAT1 in human MCF7 cells assessed as potentiation of cisplatin-induced antiproliferative activity by measuring reduction in cell viability at 100 uM measured after 48 hrs by resazurin dye-based fluorimetric analysis; in short: as §1
[6] = AUC (0 to 480 min) in mouse plasma at 23 umol/kg, ip administered as bolus by LC-MS analysis; format: ADME, organism-based; design: dose 23 umol/kg, time < 8 hr, route intraperitoneal; conditions: in vivo, 8 h
In short: (§3)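 Male adult mice (25 ± 5 g) given a single i.p. bolus at 23 µmol/kg. The dosing solution was 1.36 mM in 10% (v/v) DMSO, 20% (w/v) hydroxypropyl-β-cyclodextrin and 0.9% NaCl. Animals were decapitated at seven time points from 10 to 480 min. Plasma and tissues were acetonitrile-precipitated with repaglinide internal standard and analysed by LC-MS. Parameters were derived from concentration–time data, mean ± SEM (n=3).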

[7] = AUC (0 to 480 min) in mouse prostate at 23 umol/kg, ip administered as bolus by LC-MS analysis; format: ADME, organism-based, Prostate gland; design: dose 23 umol/kg, time < 8 hr, route intraperitoneal; conditions: in vivo, 8 h; in short: as §3
[8] = AUC (0 to 480 min) in mouse heart at 23 umol/kg, ip administered as bolus by LC-MS analysis; format: ADME, organism-based; design: dose 23 umol/kg, time < 8 hr, route intraperitoneal; conditions: in vivo, 8 h; in short: as §3
[9] = Cmax in mouse plasma at 23 umol/kg, ip administered as bolus by LC-MS analysis; format: ADME, organism-based; design: dose 23 umol/kg, route intraperitoneal; in short: as §3
[10] = Cmax in mouse liver at 23 umol/kg, ip administered as bolus by LC-MS analysis; format: ADME, organism-based; design: dose 23 umol/kg, route intraperitoneal; conditions: in vivo; in short: as §3
[11] = Cmax in mouse kidney at 23 umol/kg, ip administered as bolus by LC-MS analysis; format: ADME, organism-based; design: dose 23 umol/kg, route intraperitoneal; conditions: in vivo; in short: as §3
[12] = Cmax in mouse heart at 23 umol/kg, ip administered as bolus by LC-MS analysis; format: ADME, organism-based; design: dose 23 umol/kg, route intraperitoneal; conditions: in vivo; in short: as §3
[13] = Fraction unbound in mouse kidney at 23 umol/kg, ip administered as bolus by LC-MS analysis; format: ADME, organism-based
In short: (§4)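 Unbound fraction was measured by equilibrium dialysis at 100 µM in mouse plasma and in brain, liver, kidney, heart and prostate homogenates.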

[14] = Fraction unbound in mouse brain at 23 umol/kg, ip administered as bolus by LC-MS analysis; format: ADME, organism-based; in short: as §4
[15] = Fraction unbound in mouse heart at 23 umol/kg, ip administered as bolus by LC-MS analysis; format: ADME, organism-based; in short: as §4
[16] = Unbound AUC (0 to 480 mins) in mouse liver at 23 umol/kg, ip administered as bolus by LC-MS analysis; format: ADME, organism-based; conditions: in vivo
In short: (§5)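 Male mice (25 ± 5 g) dosed i.p. as a bolus at 23 µmol/kg in DMSO/hydroxypropyl-β-cyclodextrin/saline vehicle, sampled at time points 10–480 min; plasma and tissue homogenates (1:3 water) analysed by LC-MS. […] Mean ± SEM.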

[17] = fCmax in mouse liver at 23 umol/kg, ip administered as bolus by LC-MS analysis; format: ADME, organism-based; conditions: in vivo; in short: as §5
[18] = fCmax in mouse kidney at 23 umol/kg, ip administered as bolus by LC-MS analysis; format: ADME, organism-based; conditions: in vivo; in short: as §5
[19] = Terminal half life in mouse plasma at 23 umol/kg, ip administered as bolus by LC-MS analysis; format: ADME, organism-based; conditions: read-out: beta t1/2
In short: (§6)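 Adult male mice (25 ± 5 g) given a single i.p. bolus of 23 µmol/kg, dosing solution 1.36 mM in 10% (v/v) DMSO, 20% (w/v) hydroxypropyl-β-cyclodextrin, 0.9% NaCl in water. Decapitation at time points 10–480 min; plasma, brain, liver, prostate, kidney, heart collected. Acetonitrile precipitation with repaglinide internal standard, LC-MS (ESI positive). tmax and t½β taken from concentration-time data; mean ± SEM, n=3.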

[20] = Terminal half life in mouse prostate at 23 umol/kg, ip administered as bolus by LC-MS analysis; format: ADME, organism-based, Prostate gland; conditions: read-out: beta t1/2; in short: as §6
[21] = Terminal half life in mouse kidney at 23 umol/kg, ip administered as bolus by LC-MS analysis; format: ADME, organism-based; conditions: read-out: beta t1/2; in short: as §3
[22] = Terminal half life in mouse brain at 23 umol/kg, ip administered as bolus by LC-MS analysis; format: ADME, organism-based; conditions: read-out: beta t1/2; in short: as §3
MCF7 [23] = assay: Antiproliferative activity against human MCF7 cells assessed as reduction in cell viability at 25 measured after 48 hrs by resazurin dye-based fluorimetric analysis; format: functional; in short: as §2
Mus musculus [24] = assay: Binding affinity to LAT1 in mouse brain assessed as inhibition of [14C]-L-leucine uptake at 23 umol/kg, ip measured 10 mins post perfusion with [14C]-L-leucine; format: functional
In short: (§7)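 Mice under ketamine/xylazine anaesthesia had the right common carotid artery cannulated. Brains were perfused at 37 °C, 2.5 mL/min, for 30 s with 0.157 µM [14C]-L-leucine, then 2 s with analyte-free buffer at 4 °C. Perfusion took place 10 or 180 min after 23 µmol/kg i.p. dosing.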

Mus musculus [25] = assay: Binding affinity to LAT1 in mouse brain assessed as inhibition of [14C]-L-leucine uptake at 23 umol/kg, ip measured 180 mins post perfusion with [14C]-L-leucine; format: functional; conditions: 3 h; in short: as §7
[26] = Ratio of IC50 for human MCF7 cells to IC50 for [14C]-L-leucine uptake at LAT1 in human MCF7 cells

SMILES: CNC(=O)COc1ccc(-c2c(C#N)c(NC(=O)c3cccc(C[C@H](N)C(=O)O)c3)n3c(nc4ccccc43)c2C#N)cc1
- inhibition [1]: 55.1%
- Drug uptake [2]: 2.63 nmol/mg
- Activity [3]: 65%
- Activity (MCF7 [4]): 14.8%
- Activity [5]: 60.4%
- AUC [6]: 795 nmol/min/mL
- AUC [7]: 1275 nmol/g/min
- AUC [8]: 249 nmol/g/min
- Cmax [9]: 19.5 µM
- Cmax [10]: 38.7 nmol/g
- Cmax [11]: 22.5 nmol/g
- Cmax [12]: 4.9 nmol/g
- fraction unbound [13]: 0.0166
- fraction unbound [14]: 0.0103
- fraction unbound [15]: 0.0162
- fAUC [16]: 18.9 nmol/g/min
- fCmax [17]: 0.38 nmol/g
- fCmax [18]: 0.37 nmol/g
- half-life [19]: 44.9 min
- half-life [20]: 12 min
- half-life [21]: 41.8 min
- half-life [22]: 71.6 min
- Activity (MCF7 [23]): inactive
- inhibition in vivo at 23 µmol/kg (Mus musculus [24]): 27%
- inhibition in vivo at 23 µmol/kg (Mus musculus [25]): 14%
- Ratio IC50 [26]: 6.9
